Assay [1] addresses T1, Methylated-DNA--protein-cysteine methyltransferase (Homo sapiens, UniProt P16455).
T1 sequence (P16455 whole entry): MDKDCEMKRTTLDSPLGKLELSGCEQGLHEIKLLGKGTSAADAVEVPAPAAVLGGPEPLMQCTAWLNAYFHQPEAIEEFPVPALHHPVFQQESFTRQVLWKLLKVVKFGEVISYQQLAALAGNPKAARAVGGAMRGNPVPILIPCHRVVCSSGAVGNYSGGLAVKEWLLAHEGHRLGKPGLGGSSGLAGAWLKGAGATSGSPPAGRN
The assay can be described thus: concentration required to reduce AGT activity to 50% of control rate in HT-29 cell extract. It is filed as cell-based. In short, it runs like this:
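HT29 cell extract AGT assay; IC50 is the inhibitor concentration reducing AGT activity to 50% of the control rate.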

Assay [2] has as its target T2, Methylated-DNA--protein-cysteine methyltransferase (Homo sapiens) (UniProt P16455).
T2 sequence (whole entry): T1 sequence (P16455 whole entry)
The assay can be described thus: Percent of AGT inactivation in HT-29 cell extract at 1 mM concentration.

The target of assay [3] is T1, Methylated-DNA--protein-cysteine methyltransferase. The assay can be described thus: Inhibition of AGT activity to 50% of control rate in HT-29 cell extract. It is filed as cell-free.
Assay [4] has the same target. The assay can be described thus: (§1) concentration required to reduce AGT activity to 50% of control rate in intact HT-29 human colorectal carcinoma cells. It is filed as cell-based. In short, it runs like this:
(§2)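 HT29 cells were grown 3 days in EMEM with 10% FCS, then exposed for 4 h to inactivator in serum-free EMEM (DMSO final 1% or 0.1%). Cells were trypsinized, washed and counted by trypan blue; pellets of 10⁷ cells were homogenized in Tris-HCl pH 8.3 buffer with EDTA, DTT and 200 mM NaCl. AGT activity was assayed in the extracts, and the concentration depleting whole-cell AGT activity by 50% was calculated.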

The test system of assay [5] is T3, Methylated-DNA--protein-cysteine methyltransferase (Homo sapiens), P16455 [Y158H].
T3 sequence (whole entry): T1 sequence (P16455 whole entry) with Y158H
The assay can be described thus: Compound was evaluated for inactivation of Y158H mutant AGT. In short, it runs like this: (§3)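 Recombinant wild-type or mutant (P140K, Y158H, G160R, G156A) AGT, made in E. coli with an N-terminal His6 tag and purified by metal affinity, was preincubated with inhibitor for 30 min at 37 °C in 50 mM Tris-HCl pH 7.5, 0.1 mM EDTA, 5 mM DTT and hemocyanin. Residual activity was measured over a further 30 min with methylated DNA substrate. ED50 was read from a plot of % activity lost against inhibitor amount, with a maximum of […] inhibitor.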

Assay [6] concerns T4, Methylated-DNA--protein-cysteine methyltransferase (Homo sapiens), P16455 [P140K].
T4 sequence (whole entry): T1 sequence (P16455 whole entry) with P140K

The subject of assay [7] is T5, Methylated-DNA--protein-cysteine methyltransferase (Homo sapiens), P16455 [G160R].
T5 sequence (whole entry): T1 sequence (P16455 whole entry) with G160R

The target of assay [8] is T2, Methylated-DNA--protein-cysteine methyltransferase (Homo sapiens). The assay can be described thus: Compound was evaluated for inactivation of 156A mutant AGT. In short, it runs like this:
as §3

Assay [9] shares this target. The assay can be described thus: Percent AGT inactivation in HT-29 cell extract at 1 mM. The assay is classed as cell-based.
Assay [10] relates to HT-29. The assay can be described thus: Level of AGT activity in HT-29 cell line. The following applies: Homo sapiens. The assay is classed as functional, cell-based.
For assay [11], the system named is COLO 205. The assay can be described thus: Level of AGT activity in COLO 205 cell line. It is filed as functional, cell-based. The following applies: Homo sapiens.
In assay [12] the test system is HT-29. The assay can be described thus: Cytotoxicity of compound in HT-29 cell line. The assay is classed as functional, cell-based. The following applies: Homo sapiens. In short, it runs like this: (§4)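 Colony-forming assay: exponentially growing cells were preincubated 1 h with 10 µM AGT inactivator (0.1% DMSO), then given temozolomide 0–1000 µM final (1% DMSO) for 4 h at 37 °C. Cells were then plated: HT29 on plastic, Colo205 in 0.15% agarose, with inactivator kept at 10 µM. After about 2 weeks, colonies were stained (crystal violet for HT29, MTT for Colo205) and counted. Temozolomide IC50 is mean ± SD of 3 independent experiments.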

The subject of assay [13] is COLO 205. The assay can be described thus: Cytotoxicity of compound in COLO 205 cell line. It is filed as functional, cell-based. The following applies: Homo sapiens. In short, it runs like this:
as §4

In assay [14] the target is T1, Methylated-DNA--protein-cysteine methyltransferase. The description is as §1. The assay is classed as cell-based. In short, it runs like this: as §2
The source holds these as a separate data set.

The target is the same in assay [15]. The assay can be described thus: concentration required to reduce AGT activity to 50% of control rate in intact HT-29 human colorectal carcinoma cells. It is filed as cell-based. In short, it runs like this:
as §2

In assay [16] the test system is T5, Methylated-DNA--protein-cysteine methyltransferase (Homo sapiens), P16455 [G160R]. The assay can be described thus: Compound was evaluated for inactivation of G160R mutant AGT. In short, it runs like this: as §3
In assay [17] the test system is T4, Methylated-DNA--protein-cysteine methyltransferase (Homo sapiens), P16455 [P140K]. The assay can be described thus: Compound was evaluated for inactivation of P140K mutant AGT. In short, it runs like this:
as §3

In assay [18] the target is T2, Methylated-DNA--protein-cysteine methyltransferase (Homo sapiens). The assay can be described thus: Compound was evaluated for inactivation of Wild type AGT. In short, it runs like this: as §3

Positions count from the first letter of the chain named. Where “and” joins values, the source holds several entries; their conditions need not be identical. Identical values can stand only once. Where only a bound is given, the exact number is not on record here.

A word on the IC50: it is the concentration at which inhibition is half-maximal. A lower IC50 goes with higher potency.

Turning to `CC(C)C(=O)COc1nc(N)nc2nc[nH]c12`, in assay [1], the IC50 is > 1000 µM. The same compound came in with an Inactivation in [2] of 31%.

Turning to `C=C(C)COc1nc(N)nc2nc[nH]c12`, the IC50 was 25 µM in [3]; 13.5 µM and 9.9 µM in assay [4].

In turn, `Nc1nc(OCC2=CCC2)c2[nH]cnc2n1` gave an IC50 in assay [3] of 0.55 µM.

`CC(C)CCOc1nc(N)nc2nc[nH]c12`: the concentration for half-maximal inhibition (IC50) in assay [1] was > 1000 µM.

Regarding `Nc1nc(OCc2ccccc2)c2nc[nH]c2n1`, the ED50 was 620 µM in assay [5], > 1500 µM in [6], 4.7 µM in [7] and 60 µM in [8].

Regarding `COC(COc1[nH]c(N)nc2ncnc1-2)(OC)c1ccccc1`, the Inactivation in assay [9] was determined as 0%.

The compound `CC/C=C/CCOc1nc(N)nc2[nH]cnc12` returned an Inactivation in assay [9] of 88%.

As to `CCOc1nc(N)nc2nc[nH]c12`, in assay [3], the 50% inhibitory concentration (IC50) is > 1000 µM.

Turning to `Nc1nc(OCC2CCCCC2)c2nc[nH]c2n1`, the Inactivation in assay [9] came out at 0%. In addition, the half-inhibitory concentration (IC50) in assay [1] is > 1000 µM.

For `CCC(COc1nc(N)nc2[nH]cnc12)(OC)OC`, in [9], the Inactivation amounted to 0%. Further, the IC50 in [3] was > 1000 µM.

`Cn1nnc2c(C(N)=O)ncn2c1=O` [TEMOZOLOMIDE]: the Level with HT-29 [10] was 908 fM/mg; with COLO 205 [11], 1160 fM/mg. Moreover, the IC50 stood at 951 µM in the assay with HT-29 [12] and 343 µM in the assay on COLO 205 [13].

In turn, `C=C(C)[C@H]1CC=C(COc2nc(N)nc3[nH]cnc23)CC1` showed an IC50 in assay [3] of 2.6 µM.

Take `Nc1nc(OCC(=O)c2ccccc2)c2[nH]cnc2n1`: in assay [9], the Inactivation came to 0%. In addition, the half-maximal inhibitory concentration (IC50) in assay [1] is > 1000 µM.

The compound `CCOc1nc(N)nc2[nH]cnc12` displayed an Inactivation in assay [9] of 0%.

Consider `C=CCOc1nc(N)nc2nc[nH]c12`, for which the IC50 turned out to be 5.1 µM in assay [14], 8.5 µM in assay [3] and 2.7 µM in assay [4].

In the case of `CC(C)C1(COc2nc(N)nc3[nH]cnc23)OCCO1`, the Inactivation in assay [9] came to 54%.

For `CC(C)CCOc1nc(N)nc2[nH]cnc12`, the Inactivation in assay [2] was 24%.

`Cn1nnc2c(C(N)=O)ncn2c1=O.Nc1nc(OCC2=CCCC2)c2[nH]cnc2n1`: the IC50 in the assay on HT-29 [12] worked out at 299 µM; in the assay on COLO 205 [13], 36 µM.

`C=C(CC)COc1nc(N)nc2[nH]cnc12` came in with an IC50 in assay [3] of 16 µM.

For the compound `C=C(COc1nc(N)nc2[nH]cnc12)C(C)C`, in assay [1], the IC50 is > 1000 µM. In [2], this compound came in with an Inactivation of 22%.

For the compound `C=C(COc1nc(N)nc2nc[nH]c12)c1ccccc1`, the IC50 is 77 µM in assay [3]; 37.5 µM and 39.6 µM in assay [4].

As for `C#CCOc1nc(N)nc2nc[nH]c12`, the 50% inhibitory concentration (IC50) in assay [3] was 20 µM; in assay [4], 11.5 µM and 11.9 µM.

With `COC(COc1nc(N)nc2nc[nH]c12)(OC)c1ccccc1`, the IC50 in assay [3] is > 1000 µM.

For the compound `Nc1nc(OCC2CC=CCC2)c2[nH]cnc2n1` (stereo not drawn), the 50% inhibitory concentration (IC50) in assay [1] was > 1000 µM. The compound also came in with an Inactivation in [2] of 32%.

For the compound `Nc1nc(OCC2CCC2)c2[nH]cnc2n1`, the IC50 in assay [1] is > 1000 µM. This compound came in with an Inactivation in assay [2] of 34%.

Regarding `Cn1nnc2c(C(N)=O)ncn2c1=O.Nc1nc(OCc2ccccc2)c2[nH]cnc2n1`, the IC50 in the assay with HT-29 [12] was determined as 86 µM; with COLO 205 [13], 14 µM.

In turn, `C=CCCCCOc1nc(N)nc2[nH]cnc12` had an Inactivation in [9] of 65%.

Consider `CCCCCCCOc1nc(N)nc2[nH]cnc12`, for which, in assay [9], the Inactivation was 10%. Besides, in [3], the IC50 was > 100 µM.

Turning to `CCCOc1nc(N)nc2nc[nH]c12`, the IC50 in [1] was > 1000 µM.

With `CC(=O)COc1nc(N)nc2[nH]cnc12`, the IC50 was 192 µM in assay [3]; 95 µM and 119 µM in assay [4].

As to `CCOC(C)(COc1nc(N)nc2[nH]cnc12)OCC`, in assay [9], the Inactivation came out at 0%. Further, the concentration for half-maximal inhibition (IC50) in assay [3] is > 1000 µM.

As to `Nc1nc(Oc2cccs2)c2[nH]cnc2n1`, in assay [3], the IC50 was 0.003 µM. In other words, the single-digit nanomolar range.

Take `CC/C=C\CCOc1[nH]c(N)nc2ncnc1-2`: in assay [1], the 50% inhibitory concentration (IC50) was > 1000 µM. Besides, the Inactivation in assay [2] came out at 32%.

Consider `COc1nc(N)nc2nc[nH]c12` [METHYLGUANINE], for which the 50% inhibitory concentration (IC50) in assay [15] worked out at 248 µM; in assay [3] it was 428 µM.

Turning to `CCCCCOc1nc(N)nc2[nH]cnc12`, the IC50 in assay [3] came to 1010 µM.

Turning to `Nc1nc(OCC2=CCCCC2)c2[nH]cnc2n1`, in assay [3], the IC50 amounted to 1.6 µM. Against the preceding compound, the IC50 is about 630-fold lower.

`Nc1nc(OCC2CCCC2)c2nc[nH]c2n1`: the half-maximal inhibitory concentration (IC50) in assay [1] was > 1000 µM. In assay [2], this compound yielded an Inactivation of 0%.

In [3], `CCCCOc1nc(N)nc2[nH]cnc12` yielded a half-maximal inhibitory concentration (IC50) of 493 µM.

Regarding `CCCCCCOc1[nH]c(N)nc2ncnc1-2`, the IC50 in [3] was 554 µM.

As to `Nc1nc(OCC2=CCCC2)c2[nH]cnc2n1`, the concentration for half-maximal inhibition (IC50) is 0.2 µM in assay [15] and 0.39 µM in [3].

In assay [3], `Nc1nc(OCCc2ccccc2)c2nc[nH]c2n1` gave a 50% inhibitory concentration (IC50) of 548 µM.

As for `CCCOc1nc(N)nc2[nH]cnc12`, the Inactivation in assay [2] was found to be 24%.

Regarding `CCC(=O)COc1nc(N)nc2nc[nH]c12`, the IC50 in assay [3] was 151 µM; in [4], 94.5 µM and 93.2 µM.

Compound `CC1(C)OCC(COc2nc(N)nc3[nH]cnc23)O1` (stereo not drawn) yielded an Inactivation in [9] of 0%. The IC50 in assay [3] is > 1000 µM.

For `Nc1nc(OCC2=CCCC2)c2nc[nH]c2n1`, the ED50 in assay [5] is 1500 µM; in assay [16] it was 13 µM; in assay [17], > 1500 µM; in [8], 113 µM; in assay [18], 0.3 µM.

The record behind these values is ChEMBL document CHEMBL1133481, “Resistance-modifying agents. 8. Inhibition of O(6)-alkylguanine-DNA alkyltransferase by O(6)-alkenyl-, O(6)-cycloalkenyl-, and O(6)-(2-oxoalkyl)guanines and potentiation of temozolomide cytotoxicity in vitro by O(6)-(1-cyclopentenylmethyl)guanine” (J Med Chem, 2000).
